Rows were chosen to be rich in hits. Some 0.99% of all compounds tested hit in one or more screens of this group.
FN deposition inh: fibronectin deposition inhibition. AH1F fibroblasts, Alexa488-fibronectin deposition fluorescence, overnight. inhibition, % at 12.6 µM. 0.086% of 350,000 active. AID 743247;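 active = mean inhibition across replicates of 30% or more, regardless of how many single replicates reach that level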
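Test system: AH1F fibroblast monolayer depositing Alexa488-labelled fibronectin into matrix. Input: 10000 cells per well. Technique: fluorescence, ex 485 nm, em 525 nm. Buffer or medium: DMEM plus 2% serum, read in PBS. Timing: 1 h cell adhesion before compound, then overnight fibronectin incubation. Compound: single dose, pinned. Read-out basis: inhibition from reduced deposited-fibronectin fluorescence.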
CASP6 VEID inh: blocks human caspase-6 cleavage activity | P55212 | purified caspase-6, Z-VEID-R110 cleavage fluorescence | inhibition, % at 12.5 µM | 0.53% of 350,000 active | AID 686996;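 active = mean inhibition across replicates at least about 35%, with every replicate also reaching that limit, limit read from the data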
CaV13 ICDI inh: Disruptors of the CACNA1D IQ motif to Ca2+-dependent inactivation inhibitor domain association, primary screening, Förster resonance energy transfer in intact living …; AID 743397; 0.098% of 340,000 active; HEK cells, CFP/YFP FRET ICDI-IQ, plate reader, 10 min; percent FRET-ratio fall versus neutral wells; inhibition, % at 12.3 µM;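 active = mean replicate inhibition of at least 30% and at least 1% of replicates passing that level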
NPR1 activator: GC-A (human) enzyme activation | P16066 | activation, % at 10 µM | 0.14% of 370,000 active | HEK293 GC-A cells, cGMP TR-FRET, EC30 ANP; 0% at EC30 ANP, 100% saturating ANP; in the data active = activation above about 40%
NPR2 activator: GC-B (human) receptor activation; P20594; HEK293-GC-B cells, CNP EC30, cGMP TR-FRET; 0% at EC30 CNP, 100% saturating CNP; activation, % at 10 µM; 0.11% of 370,000 active;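 active = activation at 10 µM reaching about 35% in either raw or pattern-adjusted values, limit read from the data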
NSD2 inh: NSD2 (human) methyltransferase inhibition; NSD2 peptide methylation, AlphaScreen, 120 min; AID 743445; 0.54% of 310,000 active; O96028; inhibition, % at 12.5 µM; in the data active = inhibition above about 50%
Each line names hits and unclear results; the compound was inactive in the other large screens.

O=C(CC1Nc2ccccc2NC1=O)Nc1ccc2c(c1)OCO2 (stereo unspecified)	FN deposition inh 34
Cc1cccn2c(=O)c3cc(C(N)=S)c(=N)n(CCCOC(C)C)c3nc12	CaV13 ICDI inh 34 (no result: FN deposition inh, CASP6 VEID inh)
C[C@@H]1CN([C@H](C)CO)C(=O)c2cccc(NC(=O)C3CCCCC3)c2O[C@H]1CN(C)C(=O)Nc1ccc(C(F)(F)F)cc1	none (no result: FN deposition inh, CaV13 ICDI inh, NPR1 activator, NPR2 activator, NSD2 inh)
CO[C@@H](CN(C)Cc1nccs1)[C@H](C)CN([C@@H](C)CO)S(=O)(=O)c1ccc(C)cc1	none (no result: CaV13 ICDI inh, NPR1 activator, NPR2 activator, NSD2 inh)
COC(=O)C1=CN(CC2CCCO2)C=C(C(=O)OC)C1c1cccc(O)c1 (stereo unspecified)	CaV13 ICDI inh 83 (no result: NSD2 inh)
CCOC(=O)c1cccc(NC(=O)CS(=O)(=O)Cc2nc(-c3cccc(OC)c3)oc2C)c1	NPR2 activator 37
CN(C)c1ccc2c(c1)[C@@H]1C[C@@H](CC(=O)NCc3ccncc3)O[C@@H](CO)[C@@H]1O2	none (no result: CaV13 ICDI inh, NPR1 activator, NPR2 activator, NSD2 inh)
O=C(CN1C(=O)NC2(CCOc3ccccc32)C1=O)c1ccc(Br)cc1 (stereo unspecified)	none (no result: FN deposition inh, CaV13 ICDI inh)
NNC(=O)CNC(=O)Nc1n[nH]c(=S)s1	CASP6 VEID inh 61
CC(/C=C/c1ccco1)=N\NC(=O)c1cc(Cl)ccc1O	CASP6 VEID inh 52
CC(=O)N1CCc2c(sc(NC(=O)C3CCCCC3)c2C(N)=O)C1	CASP6 VEID inh 75 (no result: NSD2 inh)
Nc1nc(-c2cc(O)ccc2[N+](=O)[O-])cc(-c2ccccc2)c1[N+](=O)[O-]	CASP6 VEID inh 47, CaV13 ICDI inh active
O=C(C[C@H]1CC[C@@H]2[C@H](COC[C@H](O)CN2C(=O)Nc2ccc(Cl)cc2)O1)NCCc1ccncc1	none (no result: CaV13 ICDI inh, NPR1 activator, NPR2 activator, NSD2 inh)
C[C@@H]1CCCCO[C@@H](CN(C)C(=O)Nc2ccc(C(F)(F)F)cc2)[C@H](C)CN([C@H](C)CO)C(=O)c2cc(NC(=O)c3ccncc3)ccc2O1	none (no result: CaV13 ICDI inh, NPR1 activator, NPR2 activator, NSD2 inh)
O=C(Oc1oc(-c2ccco2)nc1C=Nc1ccc(Cl)cc1)c1ccco1	NPR1 activator 44 (no result: FN deposition inh, CASP6 VEID inh)
CC(C)c1ccc(S(=O)(=O)/N=C2\C=C(NS(=O)(=O)c3ccccc3)C(=O)c3ccccc32)cc1	NSD2 inh 112.1
Cc1cc2cc(CNC(=O)c3ccco3)ccc2n1C	CaV13 ICDI inh 56 (no result: NSD2 inh)
CC(C)NC(=O)c1ccccc1NC(=O)C1CC(=O)N(C(C)C)C1 (stereo unspecified)	none
O=S(=O)(N[C@@H]1CC[C@@H](CCn2cc(-c3ccccn3)nn2)O[C@H]1CO)c1cccc(Cl)c1	none (no result: CaV13 ICDI inh, NPR1 activator, NPR2 activator, NSD2 inh)
COC(=O)c1ccc(-c2nc3cc(Cl)c(N)cc3s2)cc1	NPR1 activator 51 (no result: FN deposition inh, CASP6 VEID inh)
O=[N+]([O-])c1cc(O)c2ncccc2c1	CASP6 VEID inh 47
COc1ccc(CN(C)C[C@@H]2Oc3ccc(NC(=O)CCN4CCOCC4)cc3C(=O)N([C@H](C)CO)C[C@@H]2C)cc1	none (no result: FN deposition inh, CaV13 ICDI inh, NPR1 activator, NPR2 activator, NSD2 inh)
O=C(Nc1ccccc1F)N1CCCCN2[C@@H](CO)[C@H](c3ccc(-c4cccnc4)cc3)[C@@H]2C1	none (no result: FN deposition inh, CaV13 ICDI inh, NPR1 activator, NPR2 activator, NSD2 inh)
COC(=O)c1ccc(C(=O)OC)c(NC(=O)CN(c2ccc3c(c2)OCO3)S(C)(=O)=O)c1	CASP6 VEID inh 42 (no result: FN deposition inh)
Cc1ccc2c(c1)-c1c(cnn1CC(=O)O)CO2	none (no result: FN deposition inh, CASP6 VEID inh, NSD2 inh)
C/C=C/c1ccc([C@@H]2[C@H](CO)N(C(=O)C3CCC3)C23CN(S(=O)(=O)CC)C3)cc1	none (no result: FN deposition inh, CaV13 ICDI inh, NPR1 activator, NPR2 activator, NSD2 inh)
Cc1ccc(C(=O)CSc2nc(C)cc(=O)[nH]2)cc1	none (no result: CASP6 VEID inh)
CN1CCN(C(=O)C[C@H]2C[C@H]3c4cc(NC(=O)Cc5ccncc5)ccc4O[C@H]3[C@@H](CO)O2)CC1	none (no result: FN deposition inh, CaV13 ICDI inh, NPR1 activator, NPR2 activator, NSD2 inh)
Cc1cccc(C)c1NC(=O)CSc1nc(-c2ccco2)cc(C(F)(F)F)n1	NPR1 activator 57 (no result: FN deposition inh)
C[C@H]1CN([C@@H](C)CO)C(=O)c2c(c3ccccc3n2C)-c2ccccc2CO[C@H]1CN(C)C(=O)c1ccncc1	none (no result: CaV13 ICDI inh, NPR1 activator, NPR2 activator, NSD2 inh)
C/C=C/c1ccc([C@@H]2[C@H](CO)N(C(=O)C3CCCC3)C23CN(S(C)(=O)=O)C3)cc1	CASP6 VEID inh 58 (no result: CaV13 ICDI inh, NPR1 activator, NPR2 activator, NSD2 inh)
COc1cc(-c2cc(=O)c3ccc(O)cc3o2)cc(OC)c1OC	none (no result: FN deposition inh, CaV13 ICDI inh, NSD2 inh)
N=c1oc2cc(O)ccc2cc1C(=O)Nc1ccc(Br)cc1	CaV13 ICDI inh active
